The source of these data is PubChem BioAssay AID652255 (Vanderbilt Specialized Chemistry Center, 2013).

The structures appear in SMILES notation. Active and inactive are the calls of the source. How the calls were made is not given here.

For the assay, the target named is Proteinase-activated receptor 1 (Homo sapiens) (UniProt P25116). Description: inhibition of PAR1-AP platelet activation – cell-based, CRC, P-selectin flow cytometry, selectivity assay for PAR4 antagonist project, dose response (AID 652255). The conditions noted are these: Washed human platelets. In a few lines:
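material = Antibody-labelled washed platelets | probe or stimulus = PAR1 activating peptide (PAR1-AP) as agonist | doses = antagonist exposure with 0.5% DMSO final | incubation = 5 min label, 5 min compound, 10 min agonist | technique = flow cytometry fluorescence intensity, 100,000 platelet-gated events, paraformaldehyde-fixed | control set = vehicle (DMSO) control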

Proteinase-activated receptor 1 (Homo sapiens), sequence (P25116 whole entry, looked up): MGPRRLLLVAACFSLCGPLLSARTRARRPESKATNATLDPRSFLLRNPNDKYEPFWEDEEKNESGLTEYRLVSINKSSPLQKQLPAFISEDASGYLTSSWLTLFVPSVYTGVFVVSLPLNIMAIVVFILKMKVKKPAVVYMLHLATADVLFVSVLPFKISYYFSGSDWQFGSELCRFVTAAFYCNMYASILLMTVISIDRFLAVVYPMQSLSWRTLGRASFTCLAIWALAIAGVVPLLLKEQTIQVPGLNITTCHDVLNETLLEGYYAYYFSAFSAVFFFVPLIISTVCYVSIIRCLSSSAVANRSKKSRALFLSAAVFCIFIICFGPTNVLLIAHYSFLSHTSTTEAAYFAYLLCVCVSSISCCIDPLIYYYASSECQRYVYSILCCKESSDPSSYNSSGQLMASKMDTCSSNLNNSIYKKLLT

`COc1ccc(COc2ccc(C(=O)NCCC(C)(C)C)cc2)cc1` registered a max inhibition (stronger effect = higher value) of 57.1%.

`CCCOCc1c(-c2ccccc2)c2cc([N+](=O)[O-])ccc2n1C`: the IC50 result was “inactive”.
